The nature of data set [1]: Effect on gut microbiota in cefoperazone-treated C57BL/6J mouse model of recurrent Clostridioides difficile 630 infection assessed as increase in abundance of Lachnospiraceae at 5 mg/kg, po for 5 days from day 4 to 9 after infection with spores measured on day day 14 by 16S rRNA Illumina sequencing analysis. The class given is ADME, organism-based. The settings on record: in vivo, 120 h. The procedure, abridged: (§1)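 Recurrent CDI model in cefoperazone-treated C57BL/6J mice challenged with strain 630 and gavaged on days 4–9 (n = 6 per group). Cecal tissue snips collected at necropsy underwent 16S rRNA gene community sequencing on Illumina MiSeq.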

In data set [2] the test system is Clostridioides difficile. The data set is described as follows: Suppression of relapse of Clostridioides difficile 630 infection in cefoperazone-treated C57BL/6J mouse model of recurrent Clostridioides difficile 630 infection assessed as reduction in microbial load (total vegetative cells plus spores) at 5 mg/kg, po for 5 days from day 4 to 9 after infection with spores measured on day 9. The class given is functional, organism-based. A digest of the protocol: (§2)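 Five-week-old C57BL/6J mice of both sexes given cefoperazone 0.5 mg/ml in drinking water for 5 days, then a 2-day washout. Oral challenge with C. difficile 630 spores on day 0. Oral gavage in 2-(hydroxypropyl)-cyclodextrin vehicle on days 4–9; n = 6 per group. Body weight recorded daily. Feces or cecal contents suspended 1:10 in PBS, serially diluted and plated on TCCFA, incubated anaerobically at 37°C for 24 h; results as CFU/g.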

A short description of data set [3]: Volume of distribution at steady state in non-antibioticc-treated C57Bl/6J mouse at 0.3 mg/kg, iv and measured after 5 mins to 24 hrs by LC/MS-SRM analysis. The class given is ADME, organism-based. The settings on record: in vivo. A digest of the protocol:
(§3)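 Non-antibiotic-treated C57Bl/6J mice given a single i.v. dose of 0.3 mg/kg; n = 3 per time point. Bled at 5, 10, 30 min and 1, 2, 4, 8, 24 h. Plasma mixed with 2 volumes acetonitrile containing internal standard, centrifuged, supernatant quantified by LC/MS-SRM.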

The nature of data set [4]: Instantaneous volume of distribution in non-antibioticc-treated C57Bl/6J mouse at 0.3 mg/kg, iv and measured after 5 mins to 24 hrs by LC/MS-SRM analysis. Format: ADME, organism-based. The settings on record: in vivo. A digest of the protocol: as §3
Data set [5] in a line: Half life in non-antibioticc-treated C57Bl/6J mouse at 0.3 mg/kg, iv and measured after 5 mins to 24 hrs by LC/MS-SRM analysis. Format: ADME, organism-based. The settings on record: in vivo. A digest of the protocol: as §3
The subject of data set [6] is Clostridioides difficile. Nature of the data set: Suppression of relapse of Clostridioides difficile 630 infection in cefoperazone-treated C57BL/6J mouse model of recurrent Clostridioides difficile 630 infection assessed as reduction in group-Proteobacteria level at 5 mg/kg, po for 5 days from day 4 to 9 after infection with spores measured on day day 14. The class given is functional, organism-based. The procedure, abridged: as §1

The nature of data set [7]: Cytotoxicity in HEK293T/17 cells assessed as reduction in cell viability incubated for 16 hrs by MTS assay. Format: cell-based. The settings on record: human. The procedure, abridged: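 HEK 293T/17 cells seeded at 2 × 10⁴ per well in DMEM and allowed to adhere 24 h at 37°C, 5% CO₂. Exposed to 0.020–40 µM compound in DMEM for 16 h, then MTS read-out after 1 h at 37°C. Normalized to untreated cells and to 0.2 mM digitonin; duplicates.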

The nature of data set [8]: AUC in cefoperazone-treated C57Bl/6J mouse at 1 mg/kg, po dosed each day for 5 days by LC/MS-SRM analysis. The settings on record: in vivo. The class given is ADME, organism-based. The procedure, abridged:
(§4)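 C57Bl/6J mice pre-treated with cefoperazone 0.5 mg/mL in drinking water for 10 days, then a 2-day washout. Oral dose of 1 mg/kg given daily for 5 days. Bled at 5, 10, 30 min and 1, 2, 4, 10, 24 h after dosing on the first and final days; n = 3 per time point. Plasma mixed with 2 volumes acetonitrile containing internal standard, centrifuged, supernatant analysed by LC/MS-SRM.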

Data set [9] can be described thus: MRT in non-antibioticc-treated C57Bl/6J mouse at 0.3 mg/kg, iv and measured after 5 mins to 24 hrs by LC/MS-SRM analysis. The class given is ADME, organism-based. The settings on record: in vivo. The procedure, abridged: as §3
Data set [10] deals with Clostridioides difficile. Nature of the data set: Suppression of relapse of Clostridioides difficile 630 infection in cefoperazone-treated C57BL/6J mouse model of recurrent Clostridioides difficile 630 infection assessed as reduction in histopathological summary scores at 5 mg/kg, po for 5 days from day 4 to 9 after infection with spores measured on day day 14. Format: functional, organism-based. The procedure, abridged: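 Recurrent CDI model in cefoperazone-treated C57BL/6J mice challenged with strain 630 and gavaged on days 4–9 (n = 6 per group). At necropsy on day 14, H&E-stained cecum and colon scored 0–4 each for edema, inflammatory cell infiltration and epithelial damage. Scoring done blinded by a veterinary pathologist.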

Data set [11] relates to Clostridioides difficile. Nature of the data set: Suppression of relapse of Clostridioides difficile 630 infection in cefoperazone-treated C57BL/6J mouse model of recurrent Clostridioides difficile 630 infection assessed as reduction in microbial load (total vegetative cells plus spores) at 5 mg/kg, po for 5 days from day 4 to 9 after infection with spores. The class given is functional, organism-based. A digest of the protocol:
as §2

Data set [12] can be described thus: Tmax in cefoperazone-treated C57Bl/6J mouse at 1 mg/kg, po dosed each day for 5 days by LC/MS-SRM analysis. The class given is ADME, organism-based. The settings on record: in vivo. The procedure, abridged:
as §4

Data set [13] can be described thus: Cmax in cefoperazone-treated C57Bl/6J mouse at 1 mg/kg, po dosed each day for 5 days by LC/MS-SRM analysis. The class given is ADME, organism-based. The arrangement: dose 1 mg/kg, route oral. The settings on record: in vivo. The procedure, abridged:
as §4

Data set [14] in a line: Effect on gut microbiota in cefoperazone-treated C57BL/6J mouse model of recurrent Clostridioides difficile 630 infection assessed as increase in abundance of group-Ruminococcaceae at 5 mg/kg, po for 5 days from day 4 to 9 after infection with spores measured on day day 14 by 16S rRNA Illumina sequencing analysis. Format: ADME, organism-based. The settings on record: in vivo, 120 h. The procedure, abridged:
as §1

The nature of data set [15]: Toxicity in sheep RBC assessed as induction of hemolysis at 0.625 to 80 uM incubated for 1 hr at 37 degC relative to control. The class given is cell-based, Ovis aries, Erythrocyte. The settings on record: sheep red blood cells (erythrocytes), read-out: Activity. The procedure, abridged:
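Sheep erythrocytes washed three times in PBS pH 7.4. A 3% suspension mixed 1:1 with compound in PBS, final 0.625–80 µM, for 1 h at 37°C. Centrifuged at 500 × g and supernatant absorbance read at 540 nm. 1% Triton X-100 served as positive control and 1.6% DMSO in PBS as negative control.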

A short description of data set [16]: Effect on gut microbiota in cefoperazone-treated C57BL/6J mouse model of recurrent Clostridioides difficile 630 infection assessed as increase in abundance of phylum Firmicutes at 5 mg/kg, po for 5 days from day 4 to 9 after infection with spores measured on day day 14 by 16S rRNA Illumina sequencing analysis. The settings on record: in vivo, 120 h. The class given is ADME, organism-based. The procedure, abridged:
as §1

Data set [17] has as its system Clostridioides difficile. The data set is described as follows: Suppression of relapse of Clostridioides difficile 630 infection in cefoperazone-treated C57BL/6J mouse model of recurrent Clostridioides difficile 630 infection assessed as reduction in toxin activity in cecal content at 5 mg/kg, po for 5 days from day 4 to 9 after infection with spores measured on day day 14. The class given is functional, organism-based. The procedure, abridged:
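Mice challenged with strain 630 spores after cefoperazone; drug given 5 mg/kg by gavage, days 4–9, vehicle hydroxypropyl-cyclodextrin. Cecal content at day 14 diluted 1:10 in PBS, filtered, then serially diluted to 10⁻⁶. Dilutions preincubated 40 min at room temperature with PBS or antitoxin, then added to Vero cells overnight at 37°C. Titer is the reciprocal of the highest dilution rounding 80% of cells.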

Data set [18] is described as follows: Half life in cefoperazone-treated C57Bl/6J mouse at 1 mg/kg, po dosed each day for 5 days by LC/MS-SRM analysis. The class given is ADME, organism-based. The settings on record: in vivo. A digest of the protocol: as §4

The source of these data is ChEMBL document CHEMBL4610116, “Salicylanilide Analog Minimizes Relapse of Clostridioides difficile Infection in Mice” (J Med Chem, 2020).

Active and inactive are the calls of the source. The calls are words filed in the database; no cut-off is given here. Bounds are passed on as bounds.

Consider `O=C(Nc1cc(C(F)(F)F)c(Oc2ccc(Cl)cc2)c(C(F)(F)F)c1)c1cc(Cl)cc(Cl)c1O`, for which the Activity result was “Non-Toxic” in [1], above 2.5 µM in data set [7], “Non-Toxic” in data set [14] and “Non-Toxic” in data set [16]. The outcome in data set [2], in [6], in [10], in data set [11] and in data set [17] was Active. In data set [3], this molecule yielded a volume of distribution (Vdss) of 7.9 mL. Also, the Vc in data set [4] was determined as 8.5 mL. Also, the half-life in data set [5] was 5 h; in data set [18], 10.7 h. Moreover, the AUC at 120 h in data set [8] amounted to 23.2 µM·h. Further, the MRT in data set [9] was 5.26 h. Besides, the Tmax in data set [12] is 2 h. Moreover, in data set [13], the Cmax came to 1780 nM. Moreover, in [15], the hemolysis at 1 h, up to 80 µM is below 2%.
